# In ChEMBL document CHEMBL1140759, “Synthesis, anti-Toxoplasma gondii and antimicrobial activities of benzaldehyde 4-phenyl-3-thiosemicarbazones and 2-[(phenylmethylene)hydrazono]-4-oxo-3-phenyl-5-thiazolidineacetic acids” (Bioorg Med Chem, 2008):
# How the values were obtained:
# [1] = system: Mycobacterium tuberculosis; experiment: Antimicrobial activity against Mycobacterium tuberculosis at 100 ug/disc; assay type: functional; conditions: read-out: IZ
# Method in brief: (§1)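 Agar disc diffusion: paper discs loaded with compound placed on agar plates seeded with a standardised microbial suspension. DMSO-only discs served as negative control. Chloramphenicol and rifampicin (bacteria) or nistatin (fungi) gave reference zones. Read-out was mean zone of inhibition diameter (mm). Each experiment was run three times and repeated if results differed.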
# Micrococcus luteus = experiment: Antimicrobial activity against Micrococcus luteus at 100 ug/disc; assay type: functional; conditions: read-out: IZ
# Method in brief: (§2)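 Disc diffusion on agar plates inoculated with a standardized microbial suspension, with paper discs carrying known compound amounts. DMSO-only discs served as negative controls, and chloramphenicol, rifampicin (bacteria) or nistatin (fungi) as references. The read-out is the mean inhibition zone diameter in mm. Each run was done three times and repeated if results differed.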
# Bacillus subtilis = experiment: Antimicrobial activity against Bacillus subtilis at 100 ug/disc; assay type: functional; conditions: read-out: IZ; method in brief: as §2
# Escherichia coli = experiment: Antimicrobial activity against Escherichia coli at 100 ug/disc; assay type: functional; conditions: read-out: IZ; method in brief: as §2
# [2] = system: Mycolicibacterium smegmatis; experiment: Antimicrobial activity against Mycobacterium smegmatis at 100 ug/disc; assay type: functional; conditions: read-out: IZ; method in brief: as §2
# [3] = system: Mycolicibacterium smegmatis; experiment: Antimicrobial activity against Mycobacterium smegmatis; assay type: functional
# Method in brief: (§3)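 Tube dilution MIC, run on compounds with a disc-diffusion zone of at least 18 mm. The DMSO stock (1 mg/mL) was serially diluted to 10–220 µg/mL final in medium, and strains were inoculated at 10^8/mL. Media were tryptic soy or nutrient agar for bacteria and Sabouraud liquid for fungi, incubated 24–48 h at 37 °C (bacteria) or 30 °C (fungi). MIC is the lowest concentration giving clear tubes.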
# Staphylococcus aureus [4] = experiment: Antimicrobial activity against Staphylococcus aureus at 100 ug/disc; assay type: functional; conditions: read-out: IZ; method in brief: as §1
# Enterococcus faecalis [5] = experiment: Antimicrobial activity against Streptococcus faecalis at 100 ug/disc; assay type: functional; conditions: read-out: IZ; method in brief: as §2
# Mycolicibacterium phlei = experiment: Antimicrobial activity against Mycobacterium phlei at 100 ug/disc; assay type: functional; conditions: read-out: IZ; method in brief: as §2
# [6] = system: Mycobacterium tuberculosis; experiment: Antimicrobial activity against Mycobacterium tuberculosis; assay type: functional
# Klebsiella pneumoniae = experiment: Antimicrobial activity against Klebsiella pneumoniae at 100 ug/disc; assay type: functional; conditions: read-out: IZ; method in brief: as §2
# Enterococcus faecalis [7] = experiment: Antimicrobial activity against Streptococcus faecalis; assay type: functional; method in brief: as §3
# Staphylococcus aureus [8] = experiment: Antimicrobial activity against Staphylococcus aureus; assay type: functional; method in brief: as §3
# Candida [9] = experiment: Antimicrobial activity against Candida sp. IMUR4249 at 100 ug/disc; assay type: functional, organism-based; method in brief: as §1
# Candida [10] = experiment: Antimicrobial activity against Candida sp. IMUR4249; assay type: functional; method in brief: as §3
# Candida [11] = experiment: Antimicrobial activity against Candida sp. IMUR1224 at 100 ug/disc; assay type: functional, organism-based; method in brief: as §1
# Candida [12] = experiment: Antimicrobial activity against Candida sp. IMUR720 at 100 ug/disc; assay type: functional, organism-based; method in brief: as §1
# Saccharomyces cerevisiae = experiment: Antimicrobial activity against Saccharomyces cerevisiae at 100 ug/disc; assay type: functional, organism-based; method in brief: as §1
compound,measurement,setting,value
CO[C@H]1/C=C/O[C@@]2(C)Oc3c(C)c(O)c4c(O)c(c(/C=N/N5CCN(C)CC5)c(O)c4c3C2=O)NC(=O)/C(C)=C\C=C\[C@H](C)[C@H](O)[C@@H](C)[C@@H](O)[C@@H](C)[C@H](OC(C)=O)[C@@H]1C [RIFAMPIN],zone of inhibition at 100 µg/disc,[1],28 mm
same,zone of inhibition at 100 µg/disc,Micrococcus luteus,49 mm
same,zone of inhibition at 100 µg/disc,Bacillus subtilis,20 mm
same,zone of inhibition at 100 µg/disc,Escherichia coli,14 mm
same,zone of inhibition at 100 µg/disc,[2],30 mm
same,MBC,[3],130 µg/mL
same,MIC,[3],140 µg/mL
same,zone of inhibition at 100 µg/disc,Staphylococcus aureus [4],31 mm
same,zone of inhibition at 100 µg/disc,Enterococcus faecalis [5],20 mm
same,zone of inhibition at 100 µg/disc,Mycolicibacterium phlei,25 mm
same,MBC,[6],100 µg/mL
same,MIC,[6],110 µg/mL
O=C(N[C@H](CO)[C@H](O)c1ccc([N+](=O)[O-])cc1)C(Cl)Cl [CHLORAMPHENICOL],zone of inhibition at 100 µg/disc,Klebsiella pneumoniae,25 mm
same,MBC,Enterococcus faecalis [7],60 µg/mL
same,MIC,Enterococcus faecalis [7],70 µg/mL
same,zone of inhibition at 100 µg/disc,Micrococcus luteus,50 mm
same,zone of inhibition at 100 µg/disc,Bacillus subtilis,27 mm
same,zone of inhibition at 100 µg/disc,Escherichia coli,27 mm
same,MBC,Staphylococcus aureus [8],20 µg/mL
same,MIC,Staphylococcus aureus [8],25 µg/mL
same,zone of inhibition at 100 µg/disc,Staphylococcus aureus [4],25 mm
NYSTATIN,inhibition zone (IZ),Candida [9],32 mm
same,MFC,Candida [10],70 µg/mL
same,MIC,Candida [10],80 µg/mL
same,inhibition zone (IZ),Candida [11],30 mm
same,inhibition zone (IZ),Candida [12],20 mm
same,inhibition zone (IZ),Saccharomyces cerevisiae,20 mm
